Common to all, as to assay type: functional
In test [1] the test system is Mus musculus. The test is described as follows: Amnesia-reversal activity evaluated in scopolamine-induced amnesia model of mice at a dose of 1 mg/kg. A digest of the protocol: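 Male CD1 mice (24–28 g), step-through passive avoidance, retention end point 300 s. Scopolamine hydrobromide 1.5 mg/kg sc 15 min before acquisition. Compounds given ip 30 min before acquisition at a dose equimolar to 1 mg/kg Piracetam. Retention latency vs control by Mann-Whitney U. AA = CI treated/CI sham ×100.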

Test [2] has as its system Mus musculus. Description: Amnesia-reversal activity evaluated in ECS-induced amnesia model of mice at a dose of 10 mg/kg. The gist of the method: (§1)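 Male CD1 mice (24–28 g), step-through passive avoidance, retention end point 300 s. ECS via auricular electrodes (20 mA, 0.6 ms pulses, 0.5 s, 50 Hz) immediately after the acquisition trial. Compounds given ip 30 min before acquisition at doses equimolar to 1, 10 (and 100 for references) mg/kg Piracetam. Retention latency vs control by Mann-Whitney U. AA = CI treated/CI sham ×100.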

The test system of test [3] is Mus musculus. Description: Amnesia-reversal activity evaluated in ECS-induced amnesia model of mice at a dose of 1 mg/kg. A digest of the protocol:
as §1

Test [4] has as its system Mus musculus. Description: Amnesia-reversal activity in ECS-induced amnesia model of mice at 1 mg/kg i.p. As to conditions: route intraperitoneal. A digest of the protocol:
(§2)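 Male CD1 mice (24–28 g), step-through passive avoidance. Amnesia induced by ECS through auricular electrodes (20 mA, 0.6 ms pulses, 0.5 s, 50 Hz) immediately after the acquisition trial. Compound given ip 30 min before acquisition, at doses equimolar to 1 or 10 mg/kg Piracetam. Retention latency capped at 300 s. AA = CI(treated)/CI(sham) × 100, with CI derived from Mann-Whitney U versus amnesic controls.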

The test system of test [5] is Mus musculus. The test is described as follows: Amnesia-reversal activity in scopolamine-induced amnesia model of mice at 1 mg/kg i.p. As to conditions: route intraperitoneal. A digest of the protocol: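 Step-through passive avoidance in male CD1 mice (24–28 g). Scopolamine hydrobromide 1.5 mg/kg sc given 15 min before the acquisition trial. Test substance given ip 30 min before acquisition at a dose equimolar to 1 mg/kg Piracetam. Retention latency end point 300 s. AA is the treated-to-sham ratio of confrontation indices (×100), each index computed from Mann-Whitney U against the scopolamine-only group.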

Test [6] deals with Mus musculus. Description: Amnesia-reversal activity in ECS-induced amnesia model of mice at 10 mg/kg i.p. As to conditions: route intraperitoneal. The gist of the method: as §2
Test [7] relates to Mus musculus. The test is described as follows: Amnesia-reversal activity (AA) evaluated in ECS-induced amnesia model of mice at a dose of 100 mg/kg. The gist of the method:
as §1

Turning to `N[C@H]1CCNC1=O`, the AA with Mus musculus [1] stood at 0; in the test on Mus musculus [2] it was 0; in the test on Mus musculus [3] it was 24.

For the compound `N[C@H]1CCCCNC1=O`, the AA turned out to be 47 with Mus musculus [1], 26 with Mus musculus [2] and 37 with Mus musculus [3].

Consider `O=CCN1CCCC[C@H](NC(=O)CCCc2ccccc2)C1=O`, for which the AA was 26 in the test on Mus musculus [1], 25 in the test on Mus musculus [2] and 0 with Mus musculus [3].

On to `O=CN[C@H]1CCCCN(CCO)C1=O`, for which the AA with Mus musculus [4] is on record as 46; in the test with Mus musculus [5], 7; in the test on Mus musculus [6], 61.

As for `O=C(N[C@@H]1CCCCNC1=O)c1cccc(C(F)(F)F)c1`, the AA was determined as 21 in the test with Mus musculus [4], 15 with Mus musculus [5] and 0 with Mus musculus [6].

As for `O=C(CCCc1ccccc1)N[C@H]1CCCCN(CCO)C1=O`, the figures for the AA in the test with Mus musculus [4], with Mus musculus [5] and with Mus musculus [6] were 7, 12 and 20, respectively.

`NC(=O)CN1CCCC[C@H](NC(=O)CCCc2ccccc2)C1=O`: the AA with Mus musculus [4], with Mus musculus [5] and in the test with Mus musculus [6] was 0 throughout.

`COc1cc(C(=O)NC2CCCCNC2=O)cc(OC)c1OC` (stereo not drawn): the AA is on record as 31 in the test on Mus musculus [4], 0 in the test on Mus musculus [5] and 42 in the test with Mus musculus [6].

`COC(=O)CN1CCCC[C@H](NC(=O)CCCc2ccccc2)C1=O`: the AA in the test with Mus musculus [1], in the test with Mus musculus [2] and in the test with Mus musculus [3] was 0 each time.

For the compound `O=C(NC1CCCCNC1=O)c1cccc(C(F)(F)F)c1` (stereo not drawn), the AA in the test on Mus musculus [4] was 18; in the test on Mus musculus [5], 65; in the test on Mus musculus [6], 17.

For `CC(=O)NC1CCCCNC1=O` (stereo not drawn), the AA is 7 with Mus musculus [4], 39 in the test on Mus musculus [5] and 14 in the test on Mus musculus [6].

Regarding `O=C(CCCc1ccccc1)NC1CCCCNC1=O` (stereo not drawn), the AA was found to be 0 with Mus musculus [4], 5 in the test on Mus musculus [5] and 0 in the test with Mus musculus [6].

For the compound `NC(=O)CN1CC(O)CC1=O` (stereo not drawn) [OXIRACETAM], the AA with Mus musculus [4] is 31; in the test on Mus musculus [7] it was 57; in the test on Mus musculus [5], 0; in the test with Mus musculus [6], 8.

As for `COC(=O)CN1CCCC[C@H](NC=O)C1=O`, the AA in the test on Mus musculus [4] came to 0; in the test with Mus musculus [5], 0; in the test on Mus musculus [6] it was 9.

For `COc1ccc(C(=O)N2CCCC2=O)cc1` [ANIRACETAM], the AA is given as 29 in the test with Mus musculus [4], 83 in the test on Mus musculus [7], 18 with Mus musculus [5] and 0 in the test on Mus musculus [6].

As for `O=C(CN1CCCC1=O)NC1CCCCNC1=O` (stereo not drawn), the AA amounted to 10 in the test on Mus musculus [4], 21 in the test with Mus musculus [5] and 0 in the test with Mus musculus [6].

As to `O=C1NCCCCC1NC(=O)[C@@H]1CCCN1C(=O)OCc1ccccc1` (stereo partly drawn), the AA in the test with Mus musculus [4] was found to be 0; in the test on Mus musculus [5] it was 27.

With `O=CNC1CCNC1=O` (stereo not drawn), the results for the AA in the test with Mus musculus [1], in the test on Mus musculus [2] and in the test with Mus musculus [3] were 0, 9 and 53, respectively.

For the compound `NC(=O)CN1CCCC[C@H](NC=O)C1=O`, the AA in the test on Mus musculus [4] came out at 55; in the test with Mus musculus [5] it was 0; with Mus musculus [6], 9.

For the compound `N[C@@H]1CCCCNC1=O`, the AA with Mus musculus [1] turned out to be 44; in the test on Mus musculus [2], 25; in the test with Mus musculus [3], 0.

With `NC(=O)CN1CCCC1=O` [PIRACETAM], the AA in the test on Mus musculus [4] was 0; with Mus musculus [7], 39; with Mus musculus [6] it was 0.

As to `COc1ccc(C(=O)NC2CCCCNC2=O)cc1` (stereo not drawn), the results for the AA in the test with Mus musculus [4], in the test with Mus musculus [5] and in the test with Mus musculus [6] were 37, 0 and 37, respectively.

In the case of `O=C(NC1CCNC1=O)c1cccc(C(F)(F)F)c1` (stereo not drawn), the figures for the AA in the test with Mus musculus [4], in the test on Mus musculus [5] and in the test with Mus musculus [6] were 51, 0 and 58, respectively.

Take `O=CNC1CCCCNC1=O` (stereo not drawn): the AA is on record as 71 in the test on Mus musculus [4], 49 with Mus musculus [5] and 55 with Mus musculus [6].

(Values after ChEMBL document CHEMBL1126698, “Synthesis and amnesia-reversal activity of a series of 7- and 5-membered 3-acylamino lactams” (1993).)
